Measured values as given in ChEMBL document CHEMBL4321819, “Simple Structural Modifications Converting a Bona fide MDM2 PROTAC Degrader into a Molecular Glue Molecule: A Cautionary Tale in the Design of PROTAC Degraders” (J Med Chem, 2019).
Activity calls are given as the source filed them. No cut-off for these calls is given here.

Tests used:
RS4-11 = experiment: Antiproliferative activity against human RS4:11 cells expressing wild type p53 assessed as cell growth inhibition after 4 days by WST-8 assay; type: functional, cell-based; details: RS4-11, 96 h
Method in brief: (§1)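 Leukemia cells seeded at 10000–20000 cells/well, breast cancer lines at 5000–10000 cells/well. Serially diluted compound added, then 4 days at 37 °C, 5% CO2. Growth read with WST-8 reagent after at least 1 h, absorbance at 450 nm. RS4;11, MOLM-13 and breast lines were grown in RPMI 1640; MV-4-11 and HL-60 in IMDM; all with 10% FBS. Mean ± SE, at least three independent experiments.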

MV4-11 = experiment: Antiproliferative activity against human MV4-11 cells expressing wild type p53 assessed as cell growth inhibition after 4 days by WST-8 assay; type: functional, cell-based; details: MV4-11, 96 h; method in brief: as §1
HL-60 = experiment: Antiproliferative activity against human HL60 cells with lack of p53 assessed as cell growth inhibition after 4 days by WST-8 assay; type: functional, cell-based; details: HL-60, 96 h; method in brief: as §1
[1] = target: T1, E3 ubiquitin-protein ligase Mdm2 (Homo sapiens, UniProt Q00987); experiment: Induction of MDM2 degradation in human RS4:11 cells assessed as upregulation of p53 at 1 to 30 nM after 1 hr by Western blot analysis; type: cell-based
T1 sequence (Q00987 whole entry, looked up): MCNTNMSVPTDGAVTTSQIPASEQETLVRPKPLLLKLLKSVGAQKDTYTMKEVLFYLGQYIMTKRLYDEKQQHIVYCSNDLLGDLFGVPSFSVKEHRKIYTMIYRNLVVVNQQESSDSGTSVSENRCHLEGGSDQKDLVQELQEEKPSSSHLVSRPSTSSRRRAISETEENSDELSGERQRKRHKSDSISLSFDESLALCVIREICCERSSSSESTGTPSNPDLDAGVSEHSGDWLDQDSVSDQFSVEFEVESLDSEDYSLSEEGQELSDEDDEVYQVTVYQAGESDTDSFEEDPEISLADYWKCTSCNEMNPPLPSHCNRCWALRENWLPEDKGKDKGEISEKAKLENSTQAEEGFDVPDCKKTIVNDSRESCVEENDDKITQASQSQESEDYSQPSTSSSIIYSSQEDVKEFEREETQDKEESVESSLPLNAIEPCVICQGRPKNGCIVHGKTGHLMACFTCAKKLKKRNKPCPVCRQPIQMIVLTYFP
Method in brief: (§2)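 Western blots of MDM2 and p53 protein were run on RS4;11 cells (wild-type p53) in RPMI 1640 with 10% FBS. 2×10^6 cells/well were treated at the indicated concentrations for 1 h or 2 h. Lysis was in ice-cold buffer with protease inhibitor, followed by probing with specific antibodies.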

[2] = target: T1, E3 ubiquitin-protein ligase Mdm2; experiment: Induction of MDM2 degradation in human RS4:11 cells assessed as downregulation of MDM2 at 1 to 30 nM after 2 hrs by Western blot analysis; type: cell-based; method in brief: as §2
[3] = target: T1, E3 ubiquitin-protein ligase Mdm2; experiment: Induction of MDM2 degradation in human RS4:11/IRMI-2 cells harboring p53 hotspot mutation Y236H/R249G assessed as downregulation of MDM2 at 1 to 30 nM after 2 hrs by Western blot analysis; type: cell-based
Method in brief: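 RS4;11/IRMI-2 cells are an MDM2 inhibitor-resistant line derived from RS4;11, with p53 mutations confirmed by sequencing. 2×10^6 cells/well were treated 2 h at the indicated concentrations. MDM2 protein was probed by Western blot after lysis in ice-cold buffer with protease inhibitor.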

[4] = target: Cellular tumor antigen p53 (Homo sapiens) (UniProt P04637); experiment: Activation of p53 in human RS4:11 cells assessed as increase in MDM2 mRNA expression at 3 nM after 1 to 2 hrs by qRT-PCR analysis; type: cell-based
Cellular tumor antigen p53 (Homo sapiens), sequence (P04637 whole entry, looked up): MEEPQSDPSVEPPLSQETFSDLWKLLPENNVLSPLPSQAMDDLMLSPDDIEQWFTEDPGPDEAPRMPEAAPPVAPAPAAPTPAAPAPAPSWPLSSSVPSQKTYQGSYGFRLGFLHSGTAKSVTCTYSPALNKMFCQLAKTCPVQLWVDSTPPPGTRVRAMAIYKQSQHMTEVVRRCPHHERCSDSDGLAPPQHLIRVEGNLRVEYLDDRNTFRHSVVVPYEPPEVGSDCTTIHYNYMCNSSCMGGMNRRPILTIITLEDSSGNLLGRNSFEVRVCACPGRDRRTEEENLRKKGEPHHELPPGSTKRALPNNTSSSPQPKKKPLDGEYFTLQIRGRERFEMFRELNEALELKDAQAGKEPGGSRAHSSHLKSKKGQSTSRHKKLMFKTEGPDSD
Method in brief: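 RS4;11 cells (RPMI 1640, 10% FBS, 37 °C, 5% CO2) treated with 3 nM or 10 nM compound; total RNA extracted and mRNA of p53 targets MDM2, CDKN1A, PUMA and BAX quantified by qRT-PCR. Mean ± standard error from at least three independent experiments.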

MDA-MB-231 = experiment: Antiproliferative activity against human MDA-MB-231 cells transfected with CRBN siRNA LQ-021086-11-0002 assessed as cell growth inhibition after 4 days by WST-8 assay; type: functional, cell-based; details: MDA-MB-231, 96 h
Method in brief: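 MDA-MB-231 or MDA-MB-468 cells transfected for 2 days using Lipofectamine RNAiMAX with MDM2 siRNA, one of two CRBN siRNAs, or non-targeting control siRNA. Compound then added and growth read by WST-8 at 450 nm.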

[5] = target: T2, Protein cereblon/Eukaryotic peptide chain release factor GTP-binding subunit ERF3A/DNA damage-binding protein 1/Cullin-4A (Homo sapiens) (UniProt Q96SW2+Q16531+Q13619+P15170); experiment: Protac activity at GSPT1/CUL4/DDB1/CRBN in human RS4:11 cells expressing wild type p53 assessed as decrease in GSPT1 protein level at 10 nM by Western blot analysis; type: cell-based; details: TDE = time-dependent effect
T2 sequence (P15170 whole entry, looked up): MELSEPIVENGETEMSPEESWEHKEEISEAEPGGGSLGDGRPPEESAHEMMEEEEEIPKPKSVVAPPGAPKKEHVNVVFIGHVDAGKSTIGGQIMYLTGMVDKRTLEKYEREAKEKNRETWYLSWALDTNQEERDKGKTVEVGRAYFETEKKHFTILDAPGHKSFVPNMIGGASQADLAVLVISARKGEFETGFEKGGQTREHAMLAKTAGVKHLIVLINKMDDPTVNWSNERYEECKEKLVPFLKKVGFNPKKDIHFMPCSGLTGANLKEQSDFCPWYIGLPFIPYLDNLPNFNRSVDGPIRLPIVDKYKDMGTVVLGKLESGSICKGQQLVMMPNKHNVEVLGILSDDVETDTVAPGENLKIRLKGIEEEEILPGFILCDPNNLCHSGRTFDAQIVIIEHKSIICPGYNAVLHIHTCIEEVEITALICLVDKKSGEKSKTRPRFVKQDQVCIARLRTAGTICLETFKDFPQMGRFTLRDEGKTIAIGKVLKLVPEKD
T2 sequence (Q13619 whole entry, looked up): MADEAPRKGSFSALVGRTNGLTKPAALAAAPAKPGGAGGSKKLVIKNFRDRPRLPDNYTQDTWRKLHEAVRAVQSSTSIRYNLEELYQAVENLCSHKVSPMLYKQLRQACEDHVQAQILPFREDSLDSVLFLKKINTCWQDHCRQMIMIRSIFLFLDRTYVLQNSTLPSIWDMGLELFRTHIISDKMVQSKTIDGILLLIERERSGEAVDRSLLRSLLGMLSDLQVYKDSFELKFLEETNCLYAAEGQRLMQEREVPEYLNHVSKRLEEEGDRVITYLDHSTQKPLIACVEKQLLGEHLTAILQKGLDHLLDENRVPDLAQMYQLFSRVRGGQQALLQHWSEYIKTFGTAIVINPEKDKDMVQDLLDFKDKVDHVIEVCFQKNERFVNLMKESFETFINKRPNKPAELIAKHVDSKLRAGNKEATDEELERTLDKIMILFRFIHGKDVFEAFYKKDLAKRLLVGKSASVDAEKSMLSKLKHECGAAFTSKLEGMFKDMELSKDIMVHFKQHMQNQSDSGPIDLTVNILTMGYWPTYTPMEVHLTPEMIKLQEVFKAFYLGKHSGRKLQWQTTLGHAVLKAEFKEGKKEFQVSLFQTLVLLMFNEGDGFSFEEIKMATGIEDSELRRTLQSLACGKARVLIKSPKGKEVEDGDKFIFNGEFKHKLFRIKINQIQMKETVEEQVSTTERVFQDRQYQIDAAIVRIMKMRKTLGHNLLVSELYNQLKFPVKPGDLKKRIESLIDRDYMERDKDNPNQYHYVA
T2 sequence (Q16531 whole entry, looked up): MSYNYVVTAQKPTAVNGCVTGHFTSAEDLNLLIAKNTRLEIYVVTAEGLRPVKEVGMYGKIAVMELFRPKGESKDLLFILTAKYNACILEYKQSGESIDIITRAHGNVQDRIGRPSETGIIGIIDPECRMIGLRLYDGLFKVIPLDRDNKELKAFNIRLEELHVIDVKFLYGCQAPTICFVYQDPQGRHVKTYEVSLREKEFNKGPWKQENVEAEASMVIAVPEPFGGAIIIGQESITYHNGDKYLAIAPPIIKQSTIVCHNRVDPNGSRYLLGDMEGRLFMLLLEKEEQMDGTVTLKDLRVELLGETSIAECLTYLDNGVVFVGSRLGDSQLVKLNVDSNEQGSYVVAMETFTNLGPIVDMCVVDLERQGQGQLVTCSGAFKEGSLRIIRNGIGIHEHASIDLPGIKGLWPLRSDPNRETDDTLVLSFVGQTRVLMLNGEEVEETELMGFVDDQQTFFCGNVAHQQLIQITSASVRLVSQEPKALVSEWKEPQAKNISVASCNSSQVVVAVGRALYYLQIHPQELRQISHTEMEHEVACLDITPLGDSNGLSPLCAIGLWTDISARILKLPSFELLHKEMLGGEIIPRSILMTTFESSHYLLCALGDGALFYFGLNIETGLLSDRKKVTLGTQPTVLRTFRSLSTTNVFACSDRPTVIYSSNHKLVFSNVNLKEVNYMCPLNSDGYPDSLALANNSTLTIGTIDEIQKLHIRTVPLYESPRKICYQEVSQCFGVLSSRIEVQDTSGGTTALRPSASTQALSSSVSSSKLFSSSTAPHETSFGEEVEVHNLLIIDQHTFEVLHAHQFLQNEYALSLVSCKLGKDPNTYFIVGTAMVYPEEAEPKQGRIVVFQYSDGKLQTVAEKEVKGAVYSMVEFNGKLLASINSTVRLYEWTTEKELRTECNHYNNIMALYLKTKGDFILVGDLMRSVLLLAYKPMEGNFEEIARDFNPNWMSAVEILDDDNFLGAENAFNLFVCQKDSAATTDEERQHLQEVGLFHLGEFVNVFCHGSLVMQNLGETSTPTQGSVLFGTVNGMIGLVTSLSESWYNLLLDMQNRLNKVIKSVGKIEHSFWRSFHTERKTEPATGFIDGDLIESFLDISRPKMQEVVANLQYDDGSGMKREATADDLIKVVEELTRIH
T2 sequence (Q96SW2 whole entry, looked up): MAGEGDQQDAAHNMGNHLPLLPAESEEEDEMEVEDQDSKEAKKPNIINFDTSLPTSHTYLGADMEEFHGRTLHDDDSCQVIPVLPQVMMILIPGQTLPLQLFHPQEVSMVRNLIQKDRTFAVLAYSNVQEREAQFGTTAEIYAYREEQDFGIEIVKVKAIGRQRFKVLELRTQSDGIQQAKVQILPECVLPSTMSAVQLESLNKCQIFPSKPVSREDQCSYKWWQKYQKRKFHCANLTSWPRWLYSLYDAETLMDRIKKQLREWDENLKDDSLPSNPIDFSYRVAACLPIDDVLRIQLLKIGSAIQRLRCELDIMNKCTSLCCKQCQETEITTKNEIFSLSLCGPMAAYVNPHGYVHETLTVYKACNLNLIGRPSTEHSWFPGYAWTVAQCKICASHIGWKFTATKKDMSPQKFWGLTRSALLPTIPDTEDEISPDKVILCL
Method in brief: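 RS4;11 (wild-type p53) or RS4;11/IRMI-2 (MDM2 inhibitor-resistant derivative, mutant p53) cells kept in RPMI 1640 with 10% FBS at 37 °C, 5% CO₂. 2×10^6 cells/well treated at the indicated concentrations and times, then lysed in ice-cold lysis buffer with protease inhibitor. GSPT1 detected by Western blot with a specific antibody.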

[6] = target: T2, Protein cereblon/Eukaryotic peptide chain release factor GTP-binding subunit ERF3A/DNA damage-binding protein 1/Cullin-4A (Homo sapiens); experiment: Protac activity at GSPT1/CUL4/DDB1/CRBN in human RS4:11 cells expressing wild type p53 assessed as effect on GSPT1 mRNA level after 3 hrs by qRT-PCR analysis; type: cell-based
Method in brief: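 Total RNA taken from treated cells at the indicated time points. RNA concentration measured on a plate reader. GSPT1 mRNA quantified by qRT-PCR. Data are mean ± standard error from at least three independent experiments.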

[7] = target: Eukaryotic peptide chain release factor GTP-binding subunit ERF3A (Homo sapiens, UniProt P15170); experiment: Induction of GSPT1 degradation in human RS4:11 cells at 0.1 uM pretreated with proteasome inhibitor PR-171 followed by compound treatment after 2 hrs by Western blot analysis
Eukaryotic peptide chain release factor GTP-binding subunit ERF3A, sequence (P15170 whole entry): as the sequence (P15170 whole entry, looked up) above

[8] = target: T2, Protein cereblon/Eukaryotic peptide chain release factor GTP-binding subunit ERF3A/DNA damage-binding protein 1/Cullin-4A (Homo sapiens); experiment: Protac activity at GSPT1/CUL4/DDB1/CRBN in human RS4:11/IRMI-2 cells harboring p53 hotspot mutation Y236H/R249G assessed as decrease in GSPT1 protein level by measuring fold change of protein level before and after treatment at 0.1 uM measured after 3 hrs relative to control

In the case of `O=C1CCC(N2Cc3c(CCCCCNC(=O)[C@@H]4NC5(CCCCC5)[C@@]5(C(=O)Nc6cc(Cl)ccc65)[C@H]4c4cccc(Cl)c4F)cccc3C2=O)C(=O)N1` (some centres not stated), the IC50 (RS4-11) is reported as 3.5 nM, the IC50 (MV4-11) is reported as 7.9 nM and the IC50 (HL-60) is reported as 8.3 nM. The Activity [1] was “inactive”, the Activity [2] was “Active” and the Activity [3] was “Active”. The Activity [4] was “inactive”, the IC50 (MDA-MB-231) was greater than 3000 nM and the Activity [5] was “Tde”. The Activity [6] was “inactive”, the Activity [7] was “inactive” and the fold change [8] was 3.7.
